Hits are enriched below; roughly 2.8% of the tested compounds scored in any of these assays.
mABHD4 FP – inhibitors of mouse ABHD4. Q8VD66. purified mABHD4, FP-Rh probe fluorescence polarization. inhibition, % at 8.92 µM. hit rate 0.54% among 370,000. AID 720543;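 active = inhibition exceeding the mean over every tested compound plus 3 SD, cut at about 30% in these data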;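 also: 0% = plate median of compound wells and 100% = S159A mutant with DMSO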
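system = mouse ABHD4 enzyme, wild type | medium = HEPES pH 7.0, NaCl, Pluronic buffer | also added = FP-Rh probe | incubation = Enzyme–compound pre-incubation 45 min, then probe 60 min, both 25 °C | technique = fluorescence polarization, excitation 525 nm, emission 598 nm, BODIPY TMR filters | controls = S159A mutant high control, sample median low control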
HTRA1 inh – inhibitors of human serine peptidase HTRA1; recombinant HTRA1, FP-rhodamine activity-based probe, fluorescence polarization; hit rate 0.5% among 340,000; Q92743; inhibition, % at 5.96 µM; in the data active = inhibition above about 36%;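 also: 0% = enzyme with DMSO and 100% = wells lacking enzyme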
PAFAH1B2 FP inh – inhibitors of human PAFAH1B2 | recombinant PAFAH1B2, FP-rhodamine activity probe, fluorescence polarization | inhibition, % at 3.39 µM | hit rate 1.2% among 340,000 | AID 492953;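 active = inhibition above the mean of all tested compounds plus 3 SD, cut at about 24% in these data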;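 also: 0% = enzyme with DMSO and 100% = wells lacking PAFAH1B2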
PAFAH1B3 FP inh – PAFAH1B3 (human) inhibition; Q15102; recombinant PAFAH1B3, FP-rhodamine probe, fluorescence polarization; inhibition, % at 3.39 µM; hit rate 0.28% among 340,000; AID 492972;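 active = inhibition above the screen-wide average of all tested compounds plus 3 SD, cut at about 25% in these data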;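 also: 0% = enzyme with DMSO only and 100% = wells lacking PAFAH1B3 protein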
pPAFAH inh – inhibitors of human plasma PAF acetylhydrolase (pPAFAH); Q13093; recombinant pPAFAH, FP-rhodamine probe fluorescence polarization; inhibition, % at 3.39 µM; hit rate 1.5% among 330,000; AID 463082;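 active = inhibition above the mean inhibition across the screen plus 3 SD, cut at about 25% in these data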;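 also: inhibitors block binding of the rhodamine activity-based probe so polarization drops; 0% = enzyme with DMSO and 100% = wells lacking pPAFAH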
Target sequence (Q13093 whole entry, looked up): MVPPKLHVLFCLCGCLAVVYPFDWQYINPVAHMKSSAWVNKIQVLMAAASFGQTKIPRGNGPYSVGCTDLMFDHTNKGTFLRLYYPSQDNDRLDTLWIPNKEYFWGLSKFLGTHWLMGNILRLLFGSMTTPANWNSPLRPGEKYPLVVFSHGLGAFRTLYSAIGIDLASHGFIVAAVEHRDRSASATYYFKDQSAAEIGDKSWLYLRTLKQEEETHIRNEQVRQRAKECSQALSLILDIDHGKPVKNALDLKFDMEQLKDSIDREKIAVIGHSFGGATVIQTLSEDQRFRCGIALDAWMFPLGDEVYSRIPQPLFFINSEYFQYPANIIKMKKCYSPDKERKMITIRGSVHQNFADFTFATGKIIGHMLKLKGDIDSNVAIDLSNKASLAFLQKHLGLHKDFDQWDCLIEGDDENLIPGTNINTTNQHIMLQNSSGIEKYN
PAFAH2 inh – PAFAH2 (human) inhibition. Q99487. recombinant PAFAH2, FP-rhodamine activity probe, fluorescence polarization. inhibition, % at 3.39 µM. hit rate 0.99% among 340,000. AID 492956;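 active = inhibition above the mean over all tested compounds plus 3 SD, cut at about 30% in these data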;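 also: inhibitors block probe labeling of enzyme so polarization drops; 0% = enzyme with DMSO and 100% = wells lacking PAFAH2 protein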
PAFAH2 confirm – PAFAH2 (human) inhibition, confirmed. shares compounds with PAFAH2 inh. hit rate 65% among 2,300. inhibition, % at 3.39 µM. recombinant PAFAH2, FP-rhodamine activity probe, fluorescence polarization;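 active = mean inhibition over three repeats above a set limit taken from the earlier primary screen, cut at about 30% in these data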;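 also: inhibitor blocks binding of rhodamine activity probe so polarization falls; 0% = enzyme with DMSO and 100% = wells lacking PAFAH2 protein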
An asterisk follows results filed as active; / = no result shown.

SMILES | mABHD4 FP | HTRA1 inh | PAFAH1B2 FP inh | PAFAH1B3 FP inh | pPAFAH inh | PAFAH2 inh | PAFAH2 confirm
Nc1nnc(CC(=O)N/N=C/c2ccc(-c3ccccc3Cl)o2)s1 | 12 | -1 | -1 | -1 | 17 | 30* | 23
COc1cccc(Cn2cc(COC(=O)N3CCOCC3)nn2)c1 | 0 | / | / | / | / | / | /
CCN(CC)c1ccc(C=Nn2c(-c3cc(C)[nH]n3)n[nH]c2=S)cc1 | 10 | / | / | / | / | / | /
O=C(COC(=O)c1ccccc1Br)Nc1ccc(F)cc1 | -1 | -18 | 5 | 5 | 12 | 76* | 70*
Cc1ccc(C(=O)OCC(=O)NC(=O)c2cccn2C)cc1 | -2 | 0 | 3 | 2 | 4 | 47* | 38*
CN(CCO)c1ccc2c(c1)Oc1ccccc1CN(Cc1cn(Cc3ccc(C(F)(F)F)cc3)nn1)S2(=O)=O | 5 | / | / | / | / | / | /
COc1cc(/C=C/C(=O)OCC(=O)NCc2ccco2)ccc1OC(F)F | -4 | -5 | 5 | 7 | 8 | 39* | 28
CCOc1ccc(-n2c(SCc3ccc(C#N)cc3)nnc2-c2ccco2)cc1 | -15 | / | / | / | / | / | /
N#Cc1c(-c2ccccc2)c(C#N)c2nc3ccccc3n2c1N | 3 | -3 | 6 | -4 | 2 | 4 | /
CC(=O)c1ccc(NC(=O)c2ccc(CNc3c(N4CCCC4)c(=O)c3=O)cc2)cc1 | 0 | -1 | 7 | -5 | 7 | 62* | 65*
O=C(COC(=O)c1cccs1)Nc1ccc(F)c(F)c1 | -1 | 5 | -1 | 4 | 9 | 79* | 81*
O=C(COC(=O)CC1CCCC1)Nc1ccc(Br)cc1F | -1 | -3 | -1 | -2 | 22 | 47* | 41*
Cc1ccc(S(=O)(=O)N2c3ccccc3C[C@H]2CCC(=O)c2ccccc2)cc1 | -5 | / | / | / | / | / | /
COc1cc(NC(=O)Nc2cccc(Cl)c2)c(C(=O)O)cc1OC | 8 | 0 | 11 | 3 | 10 | 32* | 22
C=CCN1C(=O)[C@@H](CC(=O)N2CCSCC2)[C@]2(C(=O)OC)CCCCC=C12 | 0 | / | / | / | / | / | /
Cc1ccsc1C(=O)OCC(=O)NCCC1=CCCCC1 | 1 | -8 | 0 | -2 | 9 | 32* | 25
CCn1cc(C(=O)OCC(=O)NCc2ccccc2Cl)c(=O)c2ccc(C)nc21 | -6 | 8 | 0 | 3 | 3 | 35* | 23
Cc1cccc(-c2cccc3c4c([nH]c23)[C@@H]2C[C@H](N(C)C(=O)c3ccccc3C)[C@H]([C@H](C)O)CN2CC4)c1 | 2 | / | / | / | / | / | /
COc1ccc(OC)c(/C=C2\SC(=S)N(C(C(=O)O)c3ccccc3)C2=O)c1 (stereo unspecified) | 17 | -21 | 0 | 6 | 4 | 32* | 15
CCS(=O)(=O)c1ccc(O)c(NC(=O)Nc2ccccc2OC)c1 | 15 | -15 | 0 | 8 | 15 | 47* | 59*
CCS(=O)(=O)c1ccc(O)c(NC(=O)/C=C/c2ccccc2)c1 | -9 | 0 | 4 | 8 | 17 | 75* | 73*
Cc1ccc(C(=O)O/N=C(\N)Cc2ccc([N+](=O)[O-])cc2)c(Cl)c1 | 4 | 3 | 4 | 8 | 5 | 26 | /
O=C(CCc1ccccc1)N[C@H]1/C(=N/O)CCC[C@]12C(=O)N(Cc1ccccc1)c1ccccc12 | -7 | / | / | / | / | / | /
CCCNC(=O)COC(=O)/C=C/c1ccc(C)o1 | -4 | 4 | 3 | 5 | 5 | 40* | 37*
CC(=O)c1c(C)[nH]c(C(=O)OCC(=O)Nc2ccc(Cl)c(S(=O)(=O)N(C)C)c2)c1C | -3 | -17 | -3 | 0 | -2 | 71* | 61*
COc1ccc(C2CC(=O)C(c3ccc(C#N)cc3)=CN2Cc2ccccc2)cc1 (stereo unspecified) | -9 | / | / | / | / | / | /
